≈ marks a conversion by molar mass, not a printed value.
Assays:
Format in all cases: functional
Klebsiella pneumoniae [1] = experiment: Antimicrobial activity against Klebsiella pneumoniae isolate Kp6A expressing beta-lactamase OXA-48 and TEM-150 by Etest method in presence of beta-lactamase inhibitor clavulanic acid
Procedure, shortened: (§1)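 MICs of β-lactams read from Etest strips. The test organisms are carbapenem-resistant, OXA-48-positive clinical Enterobacteriaceae isolates recovered from Turkey, Lebanon, Egypt, France and Belgium.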

Escherichia coli [2] = experiment: Antimicrobial activity against Escherichia coli isolate J53 harboring pE containing beta-lactamase OXA-48 located within transposon Tn1999.2 by Etest method
Procedure, shortened: (§2)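 β-Lactam MICs read with Etest strips. Strains are E. coli J53 recipient and J53 transconjugants carrying OXA-48-positive plasmids recovered from clinical enterobacterial isolates.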

Escherichia coli [3] = experiment: Antimicrobial activity against Escherichia coli isolate J53 harboring pA-1 containing beta-lactamase OXA-48 located within transposon Tn1999 by Etest method in presence of beta-lactamase inhibitor clavulanic acid; procedure, shortened: as §2
Escherichia coli [4] = experiment: Antimicrobial activity against Escherichia coli isolate J53 harboring pA-1 containing beta-lactamase OXA-48 located within transposon Tn1999 by Etest method; procedure, shortened: as §2
Escherichia coli [5] = experiment: Antimicrobial activity against Escherichia coli isolate J53 by Etest method; procedure, shortened: as §2
Klebsiella pneumoniae [6] = experiment: Antimicrobial activity against Klebsiella pneumoniae isolate Kp11978 expressing beta-lactamase OXA-48, SHV-2a and TEM-1 by Etest method in presence of beta-lactamase inhibitor clavulanic acid; procedure, shortened: as §1
Klebsiella pneumoniae [7] = experiment: Antimicrobial activity against Klebsiella pneumoniae isolate KpL expressing beta-lactamase OXA-48 by Etest method in presence of beta-lactamase inhibitor clavulanic acid; procedure, shortened: as §1
Escherichia coli [8] = experiment: Antimicrobial activity against Escherichia coli isolate J53 harboring pEcA containing beta-lactamase OXA-48 located within transposon Tn1999.2 by Etest method; procedure, shortened: as §2
Klebsiella pneumoniae [9] = experiment: Antimicrobial activity against Klebsiella pneumoniae isolate Kp6A expressing beta-lactamase OXA-48 and TEM-150 by Etest method
Escherichia coli [10] = experiment: Antimicrobial activity against Escherichia coli isolate J53 harboring pE containing beta-lactamase OXA-48 located within transposon Tn1999.2 by Etest method in presence of beta-lactamase inhibitor clavulanic acid; procedure, shortened: as §2
Providencia rettgeri = experiment: Antimicrobial activity against Providencia rettgeri isolate expressing beta-lactamase OXA-48 and TEM-101 by Etest method
Klebsiella pneumoniae [11] = experiment: Antimicrobial activity against Klebsiella pneumoniae isolate Kp4A expressing beta-lactamase OXA-48 and CTX-M-15 by Etest method in presence of beta-lactamase inhibitor clavulanic acid; procedure, shortened: as §1
Escherichia coli [12] = experiment: Antimicrobial activity against Escherichia coli isolate J53 harboring p4A containing beta-lactamase OXA-48 located within transposon Tn1999 by Etest method; procedure, shortened: as §2
Escherichia coli [13] = experiment: Antimicrobial activity against Escherichia coli isolate J53 harboring p3A containing beta-lactamase OXA-48 located within transposon Tn1999 by Etest method; procedure, shortened: as §2
Klebsiella pneumoniae [14] = experiment: Antimicrobial activity against Klebsiella pneumoniae isolate KpI-1 expressing beta-lactamase OXA-48 and CTX-M-15 by Etest method
Escherichia coli [15] = experiment: Antimicrobial activity against Escherichia coli isolate J53 harboring pBb containing beta-lactamase OXA-48 located within transposon Tn1999.2 by Etest method in presence of beta-lactamase inhibitor clavulanic acid; procedure, shortened: as §2
Klebsiella pneumoniae [16] = experiment: Antimicrobial activity against Klebsiella pneumoniae isolate Kp4A expressing beta-lactamase OXA-48 and CTX-M-15 by Etest method
Escherichia coli [17] = experiment: Antimicrobial activity against Escherichia coli isolate A expressing beta-lactamase OXA-48 and TEM-150 by Etest method in presence of beta-lactamase inhibitor clavulanic acid; procedure, shortened: as §1
Escherichia coli [18] = experiment: Antimicrobial activity against Escherichia coli isolate J53 harboring pEnc2 containing beta-lactamase OXA-48 located within transposon Tn1999 by Etest method; procedure, shortened: as §2
Escherichia coli [19] = experiment: Antimicrobial activity against Escherichia coli isolate TOP10 harboring pBIC containing beta-lactamase OXA-48 located within transposon Tn1999.2 by Etest method
Procedure, shortened: (§3)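 β-Lactam MICs read with Etest strips. Strains are E. coli TOP10 host and TOP10 transformants made with plasmid DNA extract when conjugation failed. Transformants were selected on LB agar with ticarcillin 50 μg/ml.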

Escherichia coli [20] = experiment: Antimicrobial activity against Escherichia coli isolate TOP10 harboring pPR containing beta-lactamase and TEM-101 by Etest method; procedure, shortened: as §3
Escherichia coli [21] = experiment: Antimicrobial activity against Escherichia coli isolate A expressing beta-lactamase OXA-48 and TEM-150 by Etest method
Enterobacter cloacae = experiment: Antimicrobial activity against Enterobacter cloacae isolate 1 expressing beta-lactamase OXA-48 and SHV-5 by Etest method in presence of beta-lactamase inhibitor clavulanic acid; procedure, shortened: as §1
Escherichia coli [22] = experiment: Antimicrobial activity against Escherichia coli isolate J53 harboring pL containing beta-lactamase OXA-48 located within transposon Tn1999.2 by Etest method; procedure, shortened: as §2
Escherichia coli [23] = experiment: Antimicrobial activity against Escherichia coli isolate TOP10 harboring pPR containing beta-lactamase and TEM-101 by Etest method in presence of beta-lactamase inhibitor clavulanic acid; procedure, shortened: as §3
Escherichia coli [24] = experiment: Antimicrobial activity against Escherichia coli isolate J53 harboring pEnc1 containing beta-lactamase OXA-48 located within transposon Tn1999 by Etest method; procedure, shortened: as §2
Klebsiella pneumoniae [25] = experiment: Antimicrobial activity against Klebsiella pneumoniae isolate Kp7A expressing beta-lactamase OXA-48 by Etest method in presence of beta-lactamase inhibitor clavulanic acid; procedure, shortened: as §1
Escherichia coli [26] = experiment: Antimicrobial activity against Escherichia coli isolate J53 harboring pCF containing beta-lactamase OXA-48 located within transposon Tn1999 by Etest method; procedure, shortened: as §2
Escherichia coli [27] = experiment: Antimicrobial activity against Escherichia coli isolate TOP10 by Etest method in presence of beta-lactamase inhibitor clavulanic acid; procedure, shortened: as §3
Escherichia coli [28] = experiment: Antimicrobial activity against Escherichia coli isolate J53 harboring p6A containing beta-lactamase OXA-48 located within transposon Tn1999 by Etest method; procedure, shortened: as §2
Klebsiella pneumoniae [29] = experiment: Antimicrobial activity against Klebsiella pneumoniae isolate Kp3A expressing beta-lactamase OXA-48 by Etest method; procedure, shortened: as §1
Klebsiella pneumoniae [30] = experiment: Antimicrobial activity against Klebsiella pneumoniae isolate KpBIC expressing beta-lactamase OXA-48 by Etest method in presence of beta-lactamase inhibitor clavulanic acid; procedure, shortened: as §1
Klebsiella pneumoniae [31] = experiment: Antimicrobial activity against Klebsiella pneumoniae isolate KpBIC expressing beta-lactamase OXA-48 by Etest method; procedure, shortened: as §1
Klebsiella pneumoniae [32] = experiment: Antimicrobial activity against Klebsiella pneumoniae isolate KpI-1 expressing beta-lactamase OXA-48 and CTX-M-15 by Etest method in presence of beta-lactamase inhibitor clavulanic acid; procedure, shortened: as §1
Klebsiella pneumoniae [33] = experiment: Antimicrobial activity against Klebsiella pneumoniae isolate KpBEL expressing beta-lactamase OXA-48 by Etest method in presence of beta-lactamase inhibitor clavulanic acid; procedure, shortened: as §1
Escherichia coli [34] = experiment: Antimicrobial activity against Escherichia coli isolate J53 harboring pL containing beta-lactamase OXA-48 located within transposon Tn1999.2 by Etest method in presence of beta-lactamase inhibitor clavulanic acid; procedure, shortened: as §2
Escherichia coli [35] = experiment: Antimicrobial activity against Escherichia coli isolate J53 harboring pI-2 containing beta-lactamase OXA-48 located within transposon Tn1999.2 by Etest method in presence of beta-lactamase inhibitor clavulanic acid; procedure, shortened: as §2
Escherichia coli [36] = experiment: Antimicrobial activity against Escherichia coli isolate J53 harboring pEcA containing beta-lactamase OXA-48 located within transposon Tn1999.2 by Etest method in presence of beta-lactamase inhibitor clavulanic acid; procedure, shortened: as §2
Escherichia coli [37] = experiment: Antimicrobial activity against Escherichia coli isolate J53 harboring pI-1 containing beta-lactamase OXA-48 located within transposon Tn1999.2 by Etest method in presence of beta-lactamase inhibitor clavulanic acid; procedure, shortened: as §2

## CC1(C)S[C@@H]2[C@H](NC(=O)[C@H](C(=O)O)c3ccsc3)C(=O)N2[C@H]1C(=O)O [TICARCILLIN]
Klebsiella pneumoniae [1]
  MIC: > 512 µg/mL
Escherichia coli [2]
  MIC: > 512 µg/mL
Escherichia coli [3]
  MIC: 128 µg/mL
Escherichia coli [4]
  MIC: > 512 µg/mL
Escherichia coli [5]
  MIC: 2 µg/mL (≈ 5.2 µM)
Klebsiella pneumoniae [6]
  MIC: > 512 µg/mL
Klebsiella pneumoniae [7]
  MIC: > 256 µg/mL
Escherichia coli [8]
  MIC: > 256 µg/mL
Klebsiella pneumoniae [9]
  MIC: > 512 µg/mL
Escherichia coli [10]
  MIC: > 512 µg/mL
Providencia rettgeri
  MIC: > 256 µg/mL
Klebsiella pneumoniae [11]
  MIC: > 512 µg/mL
Escherichia coli [12]
  MIC: > 512 µg/mL
Escherichia coli [13]
  MIC: > 512 µg/mL
Klebsiella pneumoniae [14]
  MIC: > 512 µg/mL
Escherichia coli [15]
  MIC: > 512 µg/mL
Klebsiella pneumoniae [16]
  MIC: > 512 µg/mL
Escherichia coli [17]
  MIC: > 256 µg/mL
Escherichia coli [18]
  MIC: > 512 µg/mL
Escherichia coli [19]
  MIC: > 512 µg/mL
Escherichia coli [20]
  MIC: > 256 µg/mL
Escherichia coli [21]
  MIC: > 256 µg/mL
Enterobacter cloacae
  MIC: > 512 µg/mL
Escherichia coli [22]
  MIC: > 256 µg/mL
Escherichia coli [23]
  MIC: > 256 µg/mL
Escherichia coli [24]
  MIC: > 512 µg/mL
Klebsiella pneumoniae [25]
  MIC: > 512 µg/mL
Escherichia coli [26]
  MIC: > 512 µg/mL
Escherichia coli [27]
  MIC: 4 µg/mL
Escherichia coli [28]
  MIC: > 512 µg/mL
Klebsiella pneumoniae [29]
  MIC: > 512 µg/mL
Klebsiella pneumoniae [30]
  MIC: > 512 µg/mL
Klebsiella pneumoniae [31]
  MIC: > 512 µg/mL
Klebsiella pneumoniae [32]
  MIC: > 512 µg/mL
Klebsiella pneumoniae [33]
  MIC: > 256 µg/mL
Escherichia coli [34]
  MIC: > 256 µg/mL
Escherichia coli [35]
  MIC: > 512 µg/mL
Escherichia coli [36]
  MIC: > 256 µg/mL
Escherichia coli [37]
  MIC: > 512 µg/mL

## CC1(C)S[C@@H]2[C@H](NC(=O)[C@H](N)c3ccc(O)cc3)C(=O)N2[C@H]1C(=O)O [AMOXICILLIN]
Klebsiella pneumoniae [1]
  MIC: > 512 µg/mL
Escherichia coli [2]
  MIC: > 512 µg/mL
Escherichia coli [3]
  MIC: 128 µg/mL
Escherichia coli [4]
  MIC: > 512 µg/mL
Escherichia coli [5]
  MIC: 4 µg/mL (≈ 10.9 µM)
Klebsiella pneumoniae [6]
  MIC: > 512 µg/mL
Klebsiella pneumoniae [7]
  MIC: > 256 µg/mL
Escherichia coli [8]
  MIC: > 256 µg/mL
Klebsiella pneumoniae [9]
  MIC: > 512 µg/mL
Escherichia coli [10]
  MIC: > 512 µg/mL
Providencia rettgeri
  MIC: > 256 µg/mL
Klebsiella pneumoniae [11]
  MIC: > 512 µg/mL
Escherichia coli [12]
  MIC: > 512 µg/mL
Escherichia coli [13]
  MIC: > 512 µg/mL
Klebsiella pneumoniae [14]
  MIC: > 512 µg/mL
Escherichia coli [15]
  MIC: > 512 µg/mL
Klebsiella pneumoniae [16]
  MIC: > 512 µg/mL
Escherichia coli [17]
  MIC: > 256 µg/mL
Escherichia coli [18]
  MIC: > 512 µg/mL
Escherichia coli [19]
  MIC: > 512 µg/mL
Escherichia coli [20]
  MIC: > 256 µg/mL
Escherichia coli [21]
  MIC: > 256 µg/mL
Enterobacter cloacae
  MIC: > 512 µg/mL
Escherichia coli [22]
  MIC: > 256 µg/mL
Escherichia coli [23]
  MIC: > 256 µg/mL
Escherichia coli [24]
  MIC: > 512 µg/mL
Klebsiella pneumoniae [25]
  MIC: > 512 µg/mL
Escherichia coli [26]
  MIC: > 512 µg/mL
Escherichia coli [27]
  MIC: 4 µg/mL
Escherichia coli [28]
  MIC: > 512 µg/mL
Klebsiella pneumoniae [29]
  MIC: > 512 µg/mL
Klebsiella pneumoniae [30]
  MIC: > 512 µg/mL
Klebsiella pneumoniae [31]
  MIC: > 512 µg/mL
Klebsiella pneumoniae [32]
  MIC: > 512 µg/mL
Klebsiella pneumoniae [33]
  MIC: > 256 µg/mL
Escherichia coli [34]
  MIC: > 256 µg/mL
Escherichia coli [35]
  MIC: > 512 µg/mL
Escherichia coli [36]
  MIC: > 256 µg/mL
Escherichia coli [37]
  MIC: > 512 µg/mL
